# Data published in ChEMBL document CHEMBL4715779, “In vivo effective dibenzo[b,d]furan-1-yl-thiazoles as novel PDE-4 inhibitors” (Bioorg Med Chem, 2016).
# Assays:
# [1] = tested on: PBMC; experiment: Inhibition of PDE-4 in human PBMC assessed as LPS-induced TNFalpha production at 100 nM incubated for 15 mins followed by LPS stimulation and measured after 18 hrs by ELISA relative to control; conditions: time 1095.0 min
# Summary of the method: (§1)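 PBMC isolated from healthy volunteers' blood in cell preparation tubes, suspended in RPMI; 0.5 million cells/well pre-incubated with compound 15 min at 37 °C, then stimulated with E. coli LPS (B4) 1 µg/mL for 18 h at 37 °C, 5% CO2; medium TNF-α measured by ELISA.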
# [2] = molecular target: T1, 3',5'-cyclic-AMP phosphodiesterase 4B (Homo sapiens, UniProt Q07343); experiment: Inhibition of human PDE4B using [3H]cAMP as substrate at 100 nM incubated for 5 mins followed by substrate addition and measured after 10 mins by scintillation proximity assay relative to control; conditions: time 15.0 min
# Summary of the method: (§2)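 Purified human PDE-4B2 in 50 mM Tris pH 7.4, 8.3 mM Mg2+, 1% DMSO final, enzyme converting 10–20% of substrate; 5 min pre-incubation at 37 °C, then 0.5 µM cAMP with ~50,000 cpm [3H]-cAMP for 10 min; stopped with yttrium silicate SPA beads containing 18 mM ZnSO4, read after >30 min settling. Background = no enzyme; IC50 from 8–10-point 4-parameter fit.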
# [3] = tested on: PBMC; experiment: Inhibition of PDE-4 in human PBMC assessed as LPS-induced TNFalpha production at 1000 nM incubated for 15 mins followed by LPS stimulation and measured after 18 hrs by ELISA relative to control; conditions: time 1095.0 min; summary of the method: as §1
# [4] = Inhibition of PDE-4 in human PBMC assessed as LPS-induced TNFalpha production incubated for 15 mins followed by LPS stimulation and measured after 18 hrs by ELISA relative to control; summary of the method: as §1
# [5] = molecular target: T1, 3',5'-cyclic-AMP phosphodiesterase 4B; experiment: Inhibition of human PDE4B using [3H]cAMP as substrate incubated for 5 mins followed by substrate addition and measured after 10 mins by scintillation proximity assay; summary of the method: as §2
# [6] = molecular target: T1, 3',5'-cyclic-AMP phosphodiesterase 4B; experiment: Inhibition of human PDE4B using [3H]CAMP as substrate at 1000 nM incubated for 5 mins followed by substrate addition and measured after 10 mins by scintillation proximity assay relative to control; conditions: time 15.0 min; summary of the method: as §2
# [7] = tested on: Mus musculus; experiment: Antiinflammatory activity in Swiss albino mouse model of LPS-induced sepsis assessed as reduction in TNFalpha production at 1 mg/kg, po administered 30 mins before LPS stimulation and measured after 90 min by ELISA relative to control; assay type: functional; conditions: 2 h, time 120 min
# Summary of the method: (§3)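 Female Swiss albino mice fasted 20 h with water, dosed orally in 0.5% Tween 80/0.25% CMC sodium; vehicle-only controls. 500 µg E. coli LPS (B4) in PBS i.p. 30 min later; retro-orbital bleed 90 min post-LPS, blood held overnight at 4 °C, serum TNF-α by mouse ELISA; % inhibition.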
# [8] = tested on: Mus musculus; experiment: Antiinflammatory activity in Swiss albino mouse model of LPS-induced sepsis assessed as reduction in TNFalpha production at 10 mg/kg, po administered 30 mins before LPS stimulation and measured after 90 min by ELISA relative to control; assay type: functional; conditions: 2 h, time 120 min; summary of the method: as §3
# [9] = tested on: Rattus norvegicus; experiment: Antiinflammatory activity in Sprague-Dawley rat model of LPS-induced COPD and asthma assessed as reduction in neutrophil influx in BALF at 10 mg/kg, po administered 30 mins before LPS stimulation and measured after 6 hrs relative to control; assay type: functional; conditions: time 6.5 hrs
# [10] = tested on: Rattus norvegicus; experiment: Antiinflammatory activity in Sprague-Dawley rat model of LPS-induced COPD and asthma assessed as reduction in neutrophil influx in BALF at 5 mg/kg, po administered 30 mins before LPS stimulation and measured after 6 hrs relative to control; assay type: functional; conditions: time 6.5 hrs
# [11] = tested on: Mus musculus; experiment: Antiinflammatory activity in Swiss albino mouse model of LPS-induced sepsis assessed as reduction in TNFalpha production at 3 mg/kg, po administered 30 mins before LPS stimulation and measured after 90 min by ELISA relative to control; assay type: functional; conditions: 2 h, time 120 min; summary of the method: as §3
# [12] = tested on: Rattus norvegicus; experiment: Antiinflammatory activity in Sprague-Dawley rat model of LPS-induced COPD and asthma assessed as reduction in total cell count in BALF at 10 mg/kg, po administered 30 mins before LPS stimulation and measured after 6 hrs relative to control; assay type: functional; conditions: time 6.5 hrs
# T1 sequence (Q07343 whole entry): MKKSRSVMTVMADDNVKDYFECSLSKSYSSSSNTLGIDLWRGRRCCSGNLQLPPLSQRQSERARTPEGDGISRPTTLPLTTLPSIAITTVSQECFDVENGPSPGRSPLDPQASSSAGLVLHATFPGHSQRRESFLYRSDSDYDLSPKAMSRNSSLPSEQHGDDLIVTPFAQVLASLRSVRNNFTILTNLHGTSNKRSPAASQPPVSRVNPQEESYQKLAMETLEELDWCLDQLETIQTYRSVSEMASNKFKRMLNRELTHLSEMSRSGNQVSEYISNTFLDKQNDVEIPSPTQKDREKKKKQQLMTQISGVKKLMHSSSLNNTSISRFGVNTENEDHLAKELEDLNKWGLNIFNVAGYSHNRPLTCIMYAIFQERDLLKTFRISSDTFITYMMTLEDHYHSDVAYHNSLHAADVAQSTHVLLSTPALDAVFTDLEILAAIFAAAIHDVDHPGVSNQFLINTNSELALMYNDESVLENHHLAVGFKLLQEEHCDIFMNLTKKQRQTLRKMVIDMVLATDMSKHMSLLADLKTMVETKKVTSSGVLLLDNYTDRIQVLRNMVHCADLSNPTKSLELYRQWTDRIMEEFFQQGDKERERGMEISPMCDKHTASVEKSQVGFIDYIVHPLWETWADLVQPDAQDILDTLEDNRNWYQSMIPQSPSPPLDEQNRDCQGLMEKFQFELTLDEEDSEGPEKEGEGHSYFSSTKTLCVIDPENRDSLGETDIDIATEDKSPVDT
Structure (SMILES),inhibition [1] [%],inhibition [2] [%],inhibition [3] [%],inhibition [6] [%],further results
O=C(O)c1csc(-c2ccc(OC(F)F)c3oc4ccc(C(F)(F)F)cc4c23)n1,4.2,59.3,,,
COc1ccc(-c2nc(C(=O)NN3CCOCC3)cs2)c2c1oc1ccccc12,,39.6,22,,
COc1ccc(-c2nc(C(=O)Nc3c(Cl)cncc3Cl)c(C)s2)c2c1oc1ccccc12,0.9,11.1,9.9,,
COc1ccc(-c2nc(C(=O)NC3CCC(O)CC3)c(C)s2)c2c1oc1ccccc12 (configuration not stated),82.7,62.6,103,,IC50 [4]: 0.0277 µM; IC50 [5]: 0.0438 µM
O=C(NCC(F)(F)F)c1csc(-c2ccc(OC(F)F)c3oc4ccccc4c23)n1,26.7,,31.9,,
O=C(Nc1c(Cl)cncc1Cl)c1csc(-c2ccc(OC(F)F)c3oc4ccccc4c23)n1,14.5,42.3,28.3,88.6,IC50 [4]: 2.21 µM; IC50 [5]: 0.127 µM
COc1ccc(-c2nc(C(=O)N3CCN(c4ncccn4)CC3)cs2)c2c1oc1ccccc12,,25.8,,59.3,
Cc1sc(-c2ccc(OC(F)F)c3oc4ccc(NS(C)(=O)=O)cc4c23)nc1C(=O)O,,62.6,,,
CCOC(=O)c1csc(-c2ccc(OC)c3oc4ccccc4c23)n1,,17.6,,24.4,
CS(=O)(=O)Nc1ccc2oc3c(OC(F)F)ccc(C(=O)Nc4c(Cl)cncc4Cl)c3c2c1 [OGLEMILAST],,,,,inhibition in vivo at 1 mg/kg [7]: 53.9%; inhibition in vivo at 10 mg/kg [8]: 72.5%
O=C(c1csc(-c2ccc(OC(F)F)c3oc4ccc(C(F)(F)F)cc4c23)n1)N1CCC(O)CC1,14,27.4,,,
CCOc1cc([C@@H](CS(C)(=O)=O)N2C(=O)c3cccc(NC(C)=O)c3C2=O)ccc1OC,,,,,IC50 [4]: 0.077 µM
COc1ccc(-c2nc(C(=O)Nc3c(Cl)cncc3Cl)cs2)c2c1oc1ccccc12,,70.3,34.2,92,IC50 [4]: 1.75 µM; inhibition in vivo at 10 mg/kg [8]: 37.8%; IC50 [5]: 0.0484 µM
COc1ccc(-c2nc(C(=O)N3CCN(c4ccccn4)CC3)cs2)c2c1oc1ccccc12,,21.9,,52.9,
COc1ccc(-c2nc(C(=O)Nc3ccccc3)cs2)c2c1oc1ccccc12,,2.4,,7.4,
COc1ccc(-c2nc(CC(=O)Nc3c(Cl)cncc3Cl)cs2)c2c1oc1ccccc12,,32.7,,87.8,
CS(=O)(=O)Nc1ccc2oc3c(OC(F)F)ccc(-c4nc(C(=O)Nc5c(Cl)cncc5Cl)cs4)c3c2c1,25.1,43.4,,,
COc1ccc(-c2nc(-c3ccc(C#N)cc3)cs2)c2c1oc1ccccc12,,5.2,,15.8,

Structure (SMILES),inhibition [1] [%],inhibition [2] [%],inhibition [3] [%],inhibition [6] [%],further results
CCNC(=O)c1nc(-c2ccc(OC)c3oc4ccccc4c23)sc1C,9.9,24.6,23.8,,
CONC(=O)c1csc(-c2ccc(OC(F)F)c3oc4ccccc4c23)n1,8.5,35.7,,,inhibition in vivo at 10 mg/kg [8]: 40.7%
COc1ccc(-c2nc(CCC(=O)Nc3c(Cl)cncc3Cl)cs2)c2c1oc1ccccc12,,8.9,,38.5,
Cc1sc(-c2ccc(OC(F)F)c3oc4ccc(NS(C)(=O)=O)cc4c23)nc1C(=O)NC1CCC(O)CC1 (configuration not stated),61.8,67.6,92.8,,IC50 [4]: 0.0544 µM; inhibition in vivo at 10 mg/kg [9]: 19.3%; IC50 [5]: 0.0247 µM
COc1ccc(-c2nc(C(=O)NC3CCC(O)CC3)cs2)c2c1oc1ccccc12 (configuration not stated),63.2,71.8,,,IC50 [4]: 0.0377 µM; inhibition in vivo at 10 mg/kg [8]: 46.7%; IC50 [5]: 0.0495 µM
CC(=O)Nc1ccc2oc3c(OC(F)F)ccc(-c4nc(C(=O)O)cs4)c3c2c1,15.5,56.5,,,
COc1ccc(-c2nc(C(=O)Nc3ccc(Cl)cc3)cs2)c2c1oc1ccccc12,2.98,1.2,15.8,5.2,
CCOC(=O)c1cccc(-c2csc(-c3ccc(OC)c4oc5ccccc5c34)n2)n1,,5.8,,15.6,
CONC(=O)c1nc(-c2ccc(OC(F)F)c3oc4ccc(NS(C)(=O)=O)cc4c23)sc1C,35.4,81.2,,,
COc1ccc(-c2nc(-c3cccc(C(=O)O)n3)cs2)c2c1oc1ccccc12,,18.2,,26.4,
COc1ccc(-c2nc(C(=O)O)cs2)c2c1oc1ccccc12,,36,,80.4,
CC(=O)Nc1ccc2oc3c(OC(F)F)ccc(-c4nc(C(=O)NC5CCC(O)CC5)cs4)c3c2c1 (configuration not stated),83.4,69,91.9,,IC50 [4]: 0.0396 µM; inhibition in vivo at 10 mg/kg [9]: 51.2%; inhibition in vivo at 5 mg/kg [10]: 35.7%; IC50 [5]: 0.0404 µM
COc1ccc(-c2nc(C(=O)NC3CCCC3)c(C)s2)c2c1oc1ccccc12,21.9,1.6,39.1,,
COc1ccc(-c2csc(-c3ccc(OC)c4oc5ccccc5c34)n2)cc1,,19.4,,41.5,
O=C(Nc1c(Cl)cncc1Cl)c1ccc(OC(F)F)c(OCC2CC2)c1 [ROFLUMILAST],,,,,IC50 [4]: 0.0043 µM; inhibition in vivo at 3 mg/kg [11]: 59.2%; inhibition in vivo at 10 mg/kg [9]: 73.2%; inhibition in vivo at 10 mg/kg [12]: 73.2%
O=C(NC1CCC(O)CC1)c1csc(-c2ccc(OC(F)F)c3oc4ccc(C(F)(F)F)cc4c23)n1 (configuration not stated),17.2,51.5,,,
CS(=O)(=O)Nc1ccc2oc3c(OC(F)F)ccc(-c4nc(C(=O)NC5CCC(O)CC5)cs4)c3c2c1 (configuration not stated),78.6,67,97.8,,IC50 [4]: 0.0184 µM; IC50 [5]: 0.0314 µM
COc1ccc(-c2nc(C(N)=O)cs2)c2c1oc1ccccc12,35.5,15.4,69.8,43.8,IC50 [4]: 0.386 µM
